Reference: ChEMBL document CHEMBL1137654, “Activity of an antimicrobial peptide mimetic against planktonic and biofilm cultures of oral pathogens” (2007)
In brackets after ≈: the same amount, converted by molar mass. Blank lines part the entries; values can stand above or below the compound they belong to. Activity calls are given as the source filed them. No cut-off for these calls is given here.

Experiments:
[1] = test system: Porphyromonas gingivalis; test: Antibacterial activity against Porphyromonas gingivalis ATCC 53978 after 18 to 24 hrs; type: functional
Outline: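 P. gingivalis maintained in cooked meat medium with glucose, hemin and vitamin K at 37°C, anaerobic. MIC run in both cooked meat medium and TSB: 4.5 × 10⁵ CFU/ml with serial dilutions, 18 to 24 h, lowest concentration without visible turbidity. Triplicate.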

[2] = test system: Streptococcus mutans; test: Antibacterial activity against Streptococcus mutans ATCC 33402 biofilms assessed as log reduction of viable bacteria at 50 ug/ml; type: functional
Outline: (§1)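 1 × 10⁵ CFU grown 2 days in BHI + 1% sucrose, then compound added for 24 h. Biofilms washed with PBS, disrupted by sonication (30 s) in 2 ml PBS, serially diluted and plated on mitis agar for viable counts.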

[3] = test system: Streptococcus mutans; test: Antibacterial activity against Streptococcus mutans ATCC 33402 after 24 to 48 hrs; type: functional
Outline: (§2)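 MBC: wells at the MIC plus one dilution above and below plated on agar; after 24 to 48 h growth, MBC = lowest concentration giving no visible growth on the agar surface.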

[4] = test system: Streptococcus mutans; test: Antibacterial activity against Streptococcus mutans ATCC 33402 assessed as inhibition of biofilm formation at >1 ug/ml in presence of 1% sucrose by crystal violet staining; type: functional, organism-based
[5] = test system: Candida parapsilosis; test: Antifungal activity against Candida parapsilosis ATCC 22019 after 24 hrs by broth microdilution assay; type: functional; details: Lodderomyces parapsilosis, ATCC 22019, 24 h
Outline: (§3)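 CLSI M27-A2 broth microdilution. Colonies from 24-h YPD agar culture suspended in 0.85% saline, set to 0.5 McFarland (OD 530 nm). Final inoculum 0.5–2.5 × 10³ CFU/ml in RPMI 1640 + 0.165 M MOPS pH 7.0. DMSO stock diluted to final 0.016–16 μg/ml. 35°C, visual read at 24 h against the drug-free well. Duplicate.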

[6] = test system: Streptococcus mutans; test: Antibacterial activity against Streptococcus mutans isolate N32 after 24 to 48 hrs; type: functional; outline: as §2
[7] = test system: Staphylococcus aureus; test: Antibacterial activity against Staphylococcus aureus ATCC 27660 after 18 to 24 hrs; type: functional
Outline: (§4)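 Exponential-phase overnight culture in the organism's growth medium, adjusted to 4.5 × 10⁵ CFU/ml and added to serial compound dilutions in 96-well plates; 37°C for 18 to 24 h in a humidified container. MIC = lowest concentration preventing visible turbidity. Triplicate.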

[8] = test system: Aggregatibacter actinomycetemcomitans; test: Antibacterial activity against Actinobacillus actinomycetemcommitans CU1000 after 24 to 48 hrs; type: functional; outline: as §2
[9] = test system: Streptococcus mutans; test: Antibacterial activity against Streptococcus mutans ATCC 33402 in presence of 50% human saliva; type: functional
[10] = test system: Nucleic Acid; test: Binding affinity to double stranded DNA retardation of oligonucleotide movement by agarose gel electrophoresis; type: nucleic-acid assay
[11] = test system: Staphylococcus aureus; test: Antibacterial activity against Staphylococcus aureus ATCC 27660 after 24 to 48 hrs; type: functional; outline: as §2
[12] = test system: Streptococcus mutans; test: Antibacterial activity against Streptococcus mutans ATCC 33402 biofilms assessed as inhibition of adherent biomass growth at >2.5 ug/ml in presence of 1% sucrose by crystal violet staining; type: functional, organism-based
Outline: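 1 × 10⁵ CFU seeded in 96-well plates in BHI + 1% sucrose to form a biofilm, then exposed to increasing concentrations. After PBS washes to remove planktonic cells, methanol fixation and crystal violet staining, absorbance read at 595 nm. Reported as change from day-2 cultures before compound addition. Triplicate; SD.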

[13] = test system: Nucleic Acid; test: Binding affinity to single stranded AT-rich oligonucleotide assessed as retardation of oligonucleotide movement by agarose gel electrophoresis; type: nucleic-acid assay
[14] = test system: Porphyromonas gingivalis; test: Antibacterial activity against Porphyromonas gingivalis ATCC 53978 after 24 to 48 hrs; type: functional
Outline: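 P. gingivalis MBC, anaerobic, from MIC plates run in cooked meat medium and TSB: the MIC well and one dilution above and below plated; lowest concentration with no visible agar growth after 24 to 48 h.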

[15] = test system: Aggregatibacter actinomycetemcomitans; test: Antibacterial activity against Actinobacillus actinomycetemcommitans CU1000 after 18 to 24 hrs; type: functional; outline: as §4
[16] = test system: Streptococcus mutans; test: Antibacterial activity against Streptococcus mutans ATCC 33402 in presence of 30 nM single stranded DNA; type: functional, organism-based
[17] = test system: Streptococcus mutans; test: Antibacterial activity against Streptococcus mutans ATCC 33402 biofilms assessed as bacterial dead cells at 50 ug/ml after 24 hrs by fluorescence confocal microscopy; type: functional, organism-based
Outline: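 2-day sucrose biofilms treated 24 h with 0 or 50 μg/ml, washed three times with PBS, stained 15 min in the dark with LIVE/DEAD dye diluted 1:1,000, washed once. Imaged by confocal laser scanning microscopy at 488 and 543 nm, side and top views.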

[18] = test system: RAW264.7; test: Inhibition of Pseudomonas aeruginosa LPS-induced TNFalpha production in mouse RAW264.7 cells at 9.5 nM after 6 hrs by ELISA; type: functional, cell-based
Outline: (§5)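 RAW 264.7 macrophages plated overnight at 1 × 10⁶ cells/well, then stimulated with 100 ng/ml LPS together with test agent for 6 h at 37°C. TNF-α in the medium measured by mouse TNF-α ELISA. Triplicate; SE; t test.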

[19] = test system: Candida albicans; test: Antifungal activity against Candida albicans ATCC 90028 after 24 hrs by broth microdilution assay; type: functional; details: ATCC 90028, 24 h; outline: as §3
[20] = test system: Candida albicans; test: Antifungal activity against Candida albicans 44 after 24 hrs by broth microdilution assay; type: functional; details: Candida albicans, 44, 24 h; outline: as §3
[21] = test system: Streptococcus mutans; test: Antibacterial activity against Streptococcus mutans ATCC 33402 after 18 to 24 hrs; type: functional; outline: as §4
[22] = test system: Streptococcus mutans; test: Antibacterial activity against Streptococcus mutans ATCC 33402 in presence of 25% human saliva; type: functional
[23] = test system: Streptococcus mutans; test: Antibacterial activity against Streptococcus mutans isolate N43 after 18 to 24 hrs; type: functional; outline: as §4
[24] = test system: Actinomyces viscosus; test: Antibacterial activity against Actinomyces viscosus after 18 to 24 hrs; type: functional; outline: as §4
[25] = test system: Streptococcus mutans; test: Antibacterial activity against Streptococcus mutans ATCC 33402 assessed as log cell killing at 10 times MIC within 1 minute by time kill study; type: functional
[26] = test system: Candida tropicalis; test: Antifungal activity against Candida tropicalis ATCC 750 after 24 hrs by broth microdilution assay; type: functional; details: ATCC 750, 24 h; outline: as §3
[27] = test system: Nakaseomyces glabratus; test: Antifungal activity against Candida glabrata ATCC 90030 after 24 hrs by broth microdilution assay; type: functional; details: ATCC 90030, 24 h; outline: as §3
[28] = test system: Pichia kudriavzevii; test: Antifungal activity against Candida krusei ATCC 6258 after 24 hrs by broth microdilution assay; type: functional; details: ATCC 6258, 24 h; outline: as §3
[29] = test system: Streptococcus mutans; test: Antibacterial activity against Streptococcus mutans ATCC 33402 assessed as log cell killing at MIC after 1 hr by time kill study; type: functional, organism-based
[30] = test system: Actinomyces viscosus; test: Antibacterial activity against Actinomyces viscosus after 24 to 48 hrs; type: functional; outline: as §2
[31] = test system: Candida albicans; test: Antifungal activity against Candida albicans M70 after 24 hrs by broth microdilution assay; type: functional; details: M70, 24 h; outline: as §3
[32] = test system: Streptococcus mutans; test: Antibacterial activity against Streptococcus mutans isolate N43 after 24 to 48 hrs; type: functional; outline: as §2
[33] = test system: Streptococcus mutans; test: Antibacterial activity against Streptococcus mutans isolate N32 after 18 to 24 hrs; type: functional; outline: as §4
[34] = test system: Streptococcus mutans; test: Antibacterial activity against Streptococcus mutans ATCC 33402 in presence of 10% human saliva; type: functional
[35] = test system: Candida dubliniensis; test: Antifungal activity against Candida dubliniensis NCPF3949 after 24 hrs by broth microdilution assay; type: functional; details: NCPF3949, 24 h; outline: as §3
[36] = test system: Nucleic Acid; test: Binding affinity to single stranded GC-rich oligonucleotide assessed as retardation of oligonucleotide movement by agarose gel electrophoresis; type: nucleic-acid assay
[37] = test system: RAW264.7; test: Inhibition of Pseudomonas aeruginosa LPS-induced TNFalpha production in mouse RAW264.7 cells at 7 nM after 6 hrs by ELISA; type: functional, cell-based; outline: as §5
[38] = test system: Streptococcus mutans; test: Antibacterial activity against Streptococcus mutans ATCC 33402 biofilms assessed as log reduction of viable bacteria at 500 ug/ml; type: functional, organism-based; outline: as §1

- MIC [1]: 2.5 µg/mL (≈ 4.79 µM)
- MIC [5]: 1 µg/mL (≈ 1.91 µM)
- MIC [7]: 0.25 µg/mL (≈ 0.479 µM)
- MIC [9]: 0.5 µg/mL
- Activity [10]: Active
- Activity [13]: Active
- MIC [15]: 0.4 µg/mL (≈ 0.766 µM)
- MIC [19]: 1 µg/mL (≈ 1.91 µM)
- MIC [20]: 0.5 µg/mL (≈ 0.957 µM)
- MIC [21]: 0.5 µg/mL (≈ 0.957 µM)
- MIC [22]: 1 µg/mL
- MIC [23]: 0.5 µg/mL (≈ 0.957 µM)
- MIC [24]: 0.8 µg/mL (≈ 1.53 µM)
- MIC [26]: 1 µg/mL (≈ 1.91 µM)
- MIC [27]: 1 µg/mL (≈ 1.91 µM)
- MIC [28]: 1 µg/mL (≈ 1.91 µM)
- MIC [31]: 0.5 µg/mL (≈ 0.957 µM)
- MIC [33]: 0.5 µg/mL (≈ 0.957 µM)
- MIC [34]: 1 µg/mL
- MIC [35]: 1 µg/mL (≈ 1.91 µM)
- Activity [36]: Active
Compound: NCCc1cc(Br)cc(C#Cc2cccc(C#Cc3cc(Br)cc(CCN)c3)c2)c1
- Activity [2]: 3
- MBC [3]: 1.25 µg/mL (≈ 2.39 µM)
- Activity [4]: Active
- MFC [5]: 2 µg/mL (≈ 3.83 µM)
- MBC [6]: 1.25 µg/mL (≈ 2.39 µM)
- MBC [8]: 1.5 µg/mL (≈ 2.87 µM)
- MBC [11]: 0.8 µg/mL (≈ 1.53 µM)
- Activity [12]: Active
- MBC [14]: 2.5 µg/mL (≈ 4.79 µM)
- Activity [16]: Active
- Activity [17]: Active
- Activity [18]: Active
- MFC [19]: 2 µg/mL (≈ 3.83 µM)
- MFC [20]: 1 µg/mL (≈ 1.91 µM)
- Activity [25]: >2
- MFC [26]: 2 µg/mL (≈ 3.83 µM)
- MFC [27]: 2 µg/mL (≈ 3.83 µM)
- MFC [28]: 2 µg/mL (≈ 3.83 µM)
- Activity [29]: Active
- MBC [30]: 1.5 µg/mL (≈ 2.87 µM)
- MFC [31]: 1 µg/mL (≈ 1.91 µM)
- MBC [32]: 1.25 µg/mL (≈ 2.39 µM)
- MFC [35]: 2 µg/mL (≈ 3.83 µM)

Compound: POLYMYXIN B
- Activity [37]: Active

Compound: CN(C)[C@@H]1C(O)=C(C(N)=O)C(=O)[C@@]2(O)C(O)=C3C(=O)c4c(O)cccc4[C@@](C)(O)[C@H]3C[C@@H]12
- Activity [38]: Active
